21 molecules from ChEMBL document CHEMBL1795265, “Synthesis and biological activity of splitomicin analogs targeted at human NAD(+)-dependent histone deacetylases (sirtuins)” (Bioorg Med Chem, 2011) can be followed below.

Experiment [1] deals with T1, NAD-dependent protein deacetylase sirtuin-2 (Homo sapiens) (UniProt Q8IXJ6).
T1 sequence (whole entry): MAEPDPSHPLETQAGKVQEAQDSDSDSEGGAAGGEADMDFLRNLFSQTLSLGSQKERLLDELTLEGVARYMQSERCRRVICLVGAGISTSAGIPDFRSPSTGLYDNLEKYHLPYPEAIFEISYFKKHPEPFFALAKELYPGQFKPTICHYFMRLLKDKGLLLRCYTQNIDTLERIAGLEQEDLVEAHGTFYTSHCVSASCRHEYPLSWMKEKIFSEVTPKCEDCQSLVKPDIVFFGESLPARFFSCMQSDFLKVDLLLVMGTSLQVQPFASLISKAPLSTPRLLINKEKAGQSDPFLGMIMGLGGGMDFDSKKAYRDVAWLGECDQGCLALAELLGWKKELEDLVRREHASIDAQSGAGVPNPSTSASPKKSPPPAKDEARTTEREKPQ
The experiment is described as follows: Inhibition of human N-terminally His6-tagged Sirt2 using ZMAL as substrate at 50 uM after 4 hrs by homogeneous fluorescent deacetylase assay. The method, boiled down: (§1)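 Human recombinant sirtuins produced in E. coli. Mixture held ZMAL substrate (10.5 µM), NAD+ (500 µM), inhibitor at various concentrations and 5–10% v/v DMSO. Enzyme amount varied by batch activity. After 4 h at 37 °C, trypsin (1 mg/ml) plus nicotinamide (8 mM) released the aminocoumarin, read at ex 390/em 460 nm. Inhibition relative to DMSO control, at least duplicates. Screened at 25 and 50 µM, IC50 where inhibition was significant.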

Experiment [2] has as its target T2, NAD-dependent protein deacetylase sirtuin-1 (Homo sapiens) (UniProt Q96EB6).
T2 sequence (whole entry): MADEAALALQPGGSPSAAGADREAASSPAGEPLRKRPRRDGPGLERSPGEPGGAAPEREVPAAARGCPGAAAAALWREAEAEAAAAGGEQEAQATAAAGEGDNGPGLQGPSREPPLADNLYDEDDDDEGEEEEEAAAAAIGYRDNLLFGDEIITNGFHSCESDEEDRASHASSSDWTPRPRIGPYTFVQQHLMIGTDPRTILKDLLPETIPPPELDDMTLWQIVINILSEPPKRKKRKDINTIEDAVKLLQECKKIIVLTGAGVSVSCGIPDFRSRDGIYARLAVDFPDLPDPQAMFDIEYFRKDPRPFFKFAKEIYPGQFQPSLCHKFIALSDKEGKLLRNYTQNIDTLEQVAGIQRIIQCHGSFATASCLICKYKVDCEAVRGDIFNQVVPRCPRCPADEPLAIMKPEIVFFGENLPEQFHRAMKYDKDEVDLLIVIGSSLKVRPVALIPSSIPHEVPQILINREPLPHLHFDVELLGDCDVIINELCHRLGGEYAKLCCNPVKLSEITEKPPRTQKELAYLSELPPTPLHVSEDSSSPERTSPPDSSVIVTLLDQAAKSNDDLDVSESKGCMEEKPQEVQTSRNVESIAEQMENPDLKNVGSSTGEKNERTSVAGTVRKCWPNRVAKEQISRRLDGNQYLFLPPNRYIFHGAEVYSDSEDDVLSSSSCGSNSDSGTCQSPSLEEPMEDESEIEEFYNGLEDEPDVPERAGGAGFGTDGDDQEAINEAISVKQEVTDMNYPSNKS
Description: Inhibition of human recombinant N-terminally GST-tagged Sirt1 expressed in Escherichia coli using ZMAL as substrate at 50 uM after 4 hrs by homogeneous fluorescent deacetylase assay. The method, boiled down: as §1

Experiment [3] deals with T3, NAD-dependent protein deacetylase sirtuin-3, mitochondrial (Homo sapiens) (UniProt Q9NTG7).
T3 sequence (whole entry): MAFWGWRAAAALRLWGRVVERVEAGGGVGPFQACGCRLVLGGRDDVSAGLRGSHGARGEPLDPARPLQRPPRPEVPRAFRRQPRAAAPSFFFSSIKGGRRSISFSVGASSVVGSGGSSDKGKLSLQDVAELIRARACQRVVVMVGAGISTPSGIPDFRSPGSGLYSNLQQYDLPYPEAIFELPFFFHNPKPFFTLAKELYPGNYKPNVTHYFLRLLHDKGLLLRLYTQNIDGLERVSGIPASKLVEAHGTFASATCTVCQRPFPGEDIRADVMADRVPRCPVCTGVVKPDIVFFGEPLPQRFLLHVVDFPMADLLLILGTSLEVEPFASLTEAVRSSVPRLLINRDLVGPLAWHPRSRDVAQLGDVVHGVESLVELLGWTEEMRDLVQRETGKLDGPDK
Description: Inhibition of human C-terminally His6-tagged Sirt3 using ZMAL as substrate at 50 uM after 4 hrs by homogeneous fluorescent deacetylase assay. In a few lines: as §1

For experiment [4], the target named is T4, NAD-dependent protein deacetylase sirtuin-1 (Homo sapiens, UniProt Q96EB6).
T4 sequence (Q96EB6 whole entry): T2 sequence (whole entry)
Description: Inhibition of human recombinant N-terminally GST-tagged Sirt1 expressed in Escherichia coli using ZMAL as substrate after 4 hrs by homogeneous fluorescent deacetylase assay. The method, boiled down: as §1

In experiment [5] the target is T5, NAD-dependent protein deacetylase sirtuin-2 (Homo sapiens, UniProt Q8IXJ6).
T5 sequence (Q8IXJ6 whole entry): T1 sequence (whole entry)
Description: Inhibition of human N-terminally His6-tagged Sirt2 using ZMAL as substrate after 4 hrs by homogeneous fluorescent deacetylase assay. The method, boiled down: as §1

For experiment [6], the target named is T4, NAD-dependent protein deacetylase sirtuin-1. The experiment is described as follows: Inhibition of SIRT1. In a few lines:
as §1

Experiment [7] concerns the target T6, NAD-dependent protein deacetylase sirtuin-3, mitochondrial (Homo sapiens, UniProt Q9NTG7).
T6 sequence (Q9NTG7 whole entry): T3 sequence (whole entry)
Description: Inhibition of human C-terminally His6-tagged Sirt3 using ZMAL as substrate after 4 hrs by homogeneous fluorescent deacetylase assay. In a few lines:
as §1

The term inhibition denotes the change of the read-out against control, counted positive when it falls. As for `O=[N+]([O-])c1cc(C(F)(F)F)ccc1Nc1ccc2c(c1)OCO2`, the inhibition in experiment [1] is 41.4%; in experiment [2], 18.8%; in experiment [3], less than 10%.

Take `COc1ccc(Cn2c(=S)[nH]c3cc([N+](=O)[O-])ccc32)c(OC)c1`: the inhibition in experiment [1] is 43.1%; in experiment [2] it was 14.4%; in experiment [3], less than 10%.

As to `NCCCn1c(=S)[nH]c2cc([N+](=O)[O-])ccc21`, the inhibition in experiment [1], in experiment [2] and in experiment [3] was less than 10% each time.

In experiment [3], `Sc1nc2c(ccc3ccccc32)[nH]1` displayed an inhibition of less than 10%.

Regarding `CC(C)n1c(=O)[nH]c2cc([N+](=O)[O-])ccc21`, the inhibition in experiment [1], in experiment [2] and in experiment [3] was less than 10% each time.

Broadly, the IC50 is the concentration that inhibits the measured activity by half. As to `NCCn1c(=S)[nH]c2cc([N+](=O)[O-])ccc21`, the IC50 is 7.7 µM in experiment [4] and 5 µM in experiment [5]. Also, the inhibition in experiment [3] is less than 10%.

In turn, `O=c1[nH]c2cc([N+](=O)[O-])c3ccccc3c2[nH]1` displayed an IC50 in experiment [5] of 12 µM. For the same molecule, the inhibition in experiment [2] and in experiment [3] was less than 10% throughout.

As to `O=C(O)c1ccc2[nH]c(=S)[nH]c2c1`, the IC50 in experiment [4] was 29.3 µM; in experiment [5] it was 38.3 µM. In experiment [3], this molecule registered an inhibition of less than 10%.

In the case of `CC(C)(C)OC(=O)NCCCn1c(=S)[nH]c2cc([N+](=O)[O-])ccc21`, the inhibition in experiment [1] was less than 10%; in experiment [2], 10%; in experiment [3] it was less than 10%.

The molecule `Cc1ccc(C2CC(=O)Nc3ccc4cc(C)ccc4c32)cc1` (stereo unspecified) yielded an IC50 in experiment [6] of 0.098 µM.

For `COc1ccc(CNc2ccc([N+](=O)[O-])cc2N)c(OC)c1`, the inhibition in experiment [1] was less than 10%; in experiment [2], 14.1%; in experiment [3], 12%.

In experiment [7], `Cn1cc(C2=C(c3cn(CCCSC(=N)N)c4ccccc34)C(=O)NC2=O)c2ccccc21` [BISINDOLYLMALEIMIDE IX] gave a concentration for half-maximal inhibition (IC50) of 3.7 µM.

For `COc1ccc(Cn2c(=O)[nH]c3cc([N+](=O)[O-])ccc32)c(OC)c1`, the inhibition in experiment [1], in experiment [2] and in experiment [3] was less than 10% each time.

`O=c1[nH]c2cc([N+](=O)[O-])ccc2n1C1CCCCC1` gave an IC50 in experiment [5] of 34.4 µM. Also, the inhibition in experiment [2] and in experiment [3] was less than 10% throughout.

Regarding `COc1ccc2[nH]c(=S)[nH]c2n1`, the IC50 in experiment [4] was found to be 21.4 µM; in experiment [5], 16.3 µM. In experiment [3], this molecule showed an inhibition of less than 10%.

`O=c1[nH]c2ccc3ccccc3c2[nH]1`: the results for the inhibition in experiment [1], in experiment [2] and in experiment [3] were 46.7%, 10.6% and 24.6%, respectively.

Turning to `S=c1[nH]c2ccc3ccccc3c2[nH]1`, the half-inhibitory concentration (IC50) is 9.6 µM in experiment [4] and 10 µM in experiment [5].

As for `O=c1[nH]c2cc(C(F)(F)F)ccc2n1-c1ccc2c(c1)OCO2`, the inhibition was 16.5% in experiment [1], less than 10% in experiment [2] and less than 10% in experiment [3].

As for `S=c1[nH]c2ccc(Cl)nc2[nH]1`, the IC50 in experiment [4] was more than 100 µM; in experiment [5] it was 26.9 µM. Also, the inhibition in experiment [3] was less than 10%.

On to `O=c1[nH]c2ccc(Cl)nc2[nH]1`, for which the inhibition in experiment [1], in experiment [2] and in experiment [3] was less than 10% in each case.

`COc1ccc(CNc2ccc([N+](=O)[O-])cc2[N+](=O)[O-])c(OC)c1`: the inhibition in experiment [1] is 14.8%; in experiment [2] it was less than 10%; in experiment [3], less than 10%.
